Reference: ChEMBL document CHEMBL5346886 (Eur J Med Chem, 2023)
Activity calls are given as the source filed them. The calls are words filed in the database; no cut-off is given here.

Key:
Format in all cases: functional, organism-based
[1] = test system: Murine hepatitis virus; experiment: Antiviral activity against murine hepatitis virus-A59 infected in BALB/c mouse assessed as alleviation of lymphocytes infiltration in lungs at 200 mg/kg, po administered once daily one hour post infection and measured after 3 days by H&E staining based analysis; settings: time 3.0 day
In short: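 In male BALB/c mice (3–4 weeks), MHV-A59 was given intranasally (30 μL, TCID50 = 10−7.125/100 μL). Oral dosing once daily in a Cremophor EL/PBS/DMSO vehicle began at 1 hpi and lasted four days. At 3 dpi, lungs and livers from 4 mice per group were fixed in zinc formalin and paraffin-embedded. Sections of about 4 μm were stained with H&E and examined at 200× and 400×.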

[2] = test system: Transmissible gastroenteritis virus; experiment: Antiviral activity against Transmissible gastroenteritis virus infected in ST cells assessed as reduction in viral copy pre-infected with cells for 1 hrs followed by compound addition and measured after 48 hrs by RT-qPCR analysis; settings: Alphacoronavirus 1, ST
In short: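 CRFK cells (CCoV, FIPV) or ST cells (TGEV) were grown in DMEM with 10% FBS at 37 °C, 5% CO2. At 80% confluence they were washed in serum-free medium and infected at MOI 0.01 for 1 h at 37 °C. Compounds were then added at 0.1–100 μmol/L, with DMSO as blank. After 48 h, cells and supernatants were analysed by qRT-PCR. Inhibition came from viral copy number, and EC50 from curve fitting.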

[3] = test system: Murine hepatitis virus; experiment: Antiviral activity against murine hepatitis virus-A59 infected in BALB/c mouse model of acute liver injury assessed as reduction in plasma AST level at 10 to 200 mg/kg, po administered once daily one hour post infection and measured after 3 days; settings: dose 10-200 mg/kg, time 3.0 day
In short: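 Male BALB/c mice were infected intranasally with MHV-A59 (30 μL, TCID50 = 10−7.125/100 μL) and dosed orally once daily from 1 hpi for four days in 15% Cremophor EL/82.5% PBS/2.5% DMSO. At 3 dpi, blood from 4 euthanized mice per group was left to clot at room temperature and centrifuged. Serum ALT and AST were measured on a clinical chemistry analyzer.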

[4] = test system: Murine hepatitis virus; experiment: Antiviral activity against murine hepatitis virus-A59 infected in BALB/c mouse assessed as reduction in IFN-gamma production in lungs at 200 mg/kg, po administered once daily one hour post infection and measured after 3 days by ELISA analysis; settings: time 3.0 day
In short: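 MHV-A59 was inoculated intranasally into male BALB/c mice (30 μL, TCID50 = 10−7.125/100 μL), with oral dosing once daily from 1 hpi for four days. At 3 dpi, 0.1 g lung or liver from 4 mice per group was homogenized in 0.9 mL water at 4 °C and centrifuged. Supernatant IFN-β was read by ELISA; TNF-α, IFN-γ, IL-1β, IL-6 and CXCL10 by multi-analyte kit, with OD 450 nm against standards.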

[5] = test system: Murine hepatitis virus; experiment: Antiviral activity against Murine hepatitis virus-A59 infected in mouse L929 cells assessed as reduction in viral copy pre-infected with cell for 1 hrs followed by compound addition and measured after 48 hrs by RT-qPCR analysis; settings: Murine coronavirus
In short: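 L929 cells in DMEM with 10% FBS were washed serum-free at 80% confluence and infected with MHV-A59 at MOI 0.01 for 1 h at 37 °C. Compounds were added at 0.1–100 μmol/L, with DMSO as blank control. After 48 h at 37 °C, the viral M gene in supernatant was measured by qRT-PCR. Percent inhibition was derived from copy number and EC50 from curve fitting.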

CC(C)Cc1ccc(C(C)C(=O)OC[C@H]2O[C@@](C#N)(c3ccc4c(N)ncnn34)[C@H](O)[C@@H]2O)cc1 (stereo not given in full)
Activity [1]: Active
EC50 [2]: 3.78 µM
Activity [3]: Active
Activity [4]: Active
EC50 [5]: 1150 nM
